Test results: ChEMBL document CHEMBL5653631, “A Potent and Selective ULK1 Inhibitor Suppresses Autophagy and Sensitizes Cancer Cells to Nutrient Stress” (iScience, 2018)

How the values were obtained:
[1] = target: Cyclin-dependent kinase 13 (Homo sapiens) (UniProt Q14004); assay: Inhibition of human recombinant CHED at 500 nM related to control ULK1
[2] = target: Tyrosine-protein kinase BTK (Homo sapiens) (UniProt Q06187); assay: Inhibition of human recombinant BTK at 15 nM in presence of ATP by radiometric assay relative to control
Sequence of Tyrosine-protein kinase BTK (Homo sapiens) (Q06187 whole entry): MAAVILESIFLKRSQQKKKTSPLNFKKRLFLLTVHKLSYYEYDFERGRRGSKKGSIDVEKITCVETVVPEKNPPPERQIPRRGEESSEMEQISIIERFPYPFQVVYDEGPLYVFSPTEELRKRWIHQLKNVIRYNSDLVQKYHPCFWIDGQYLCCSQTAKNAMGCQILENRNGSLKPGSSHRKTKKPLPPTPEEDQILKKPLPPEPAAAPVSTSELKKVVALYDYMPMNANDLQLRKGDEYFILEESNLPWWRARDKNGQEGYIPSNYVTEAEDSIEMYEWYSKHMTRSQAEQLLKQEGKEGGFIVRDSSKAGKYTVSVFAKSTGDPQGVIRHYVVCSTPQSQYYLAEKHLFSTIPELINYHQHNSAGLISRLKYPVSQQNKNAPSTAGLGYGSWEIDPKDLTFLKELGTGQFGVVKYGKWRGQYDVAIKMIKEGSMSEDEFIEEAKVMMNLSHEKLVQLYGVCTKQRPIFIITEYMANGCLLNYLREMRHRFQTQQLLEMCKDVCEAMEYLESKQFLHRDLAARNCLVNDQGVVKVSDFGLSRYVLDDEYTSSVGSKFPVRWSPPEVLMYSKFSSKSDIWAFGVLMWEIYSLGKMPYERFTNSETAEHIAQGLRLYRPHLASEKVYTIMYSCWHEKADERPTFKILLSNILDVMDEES

[3] = target: T1, Serine/threonine-protein kinase A-Raf (Homo sapiens) (UniProt P10398); assay: Inhibition of human recombinant ARAF at 15 nM related to control ULK1
T1 sequence (whole entry): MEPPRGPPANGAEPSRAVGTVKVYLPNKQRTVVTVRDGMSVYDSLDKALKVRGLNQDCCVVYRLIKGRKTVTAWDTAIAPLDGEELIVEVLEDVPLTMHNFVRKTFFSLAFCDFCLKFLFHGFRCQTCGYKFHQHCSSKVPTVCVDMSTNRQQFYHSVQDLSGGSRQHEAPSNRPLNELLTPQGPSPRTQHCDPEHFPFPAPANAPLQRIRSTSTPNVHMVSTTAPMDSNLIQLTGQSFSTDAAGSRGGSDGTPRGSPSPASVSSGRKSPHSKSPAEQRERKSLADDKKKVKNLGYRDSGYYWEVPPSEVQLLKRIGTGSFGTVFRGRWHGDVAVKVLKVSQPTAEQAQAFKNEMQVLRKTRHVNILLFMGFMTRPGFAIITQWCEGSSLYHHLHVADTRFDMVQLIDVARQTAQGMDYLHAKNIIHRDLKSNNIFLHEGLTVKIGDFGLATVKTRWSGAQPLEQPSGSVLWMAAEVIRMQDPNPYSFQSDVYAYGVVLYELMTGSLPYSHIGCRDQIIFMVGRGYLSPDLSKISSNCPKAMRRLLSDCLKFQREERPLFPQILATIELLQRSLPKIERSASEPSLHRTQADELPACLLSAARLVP
In short: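 Panel of 327 recombinant human kinases, each assayed in vitro by radiometric activity assay in duplicate at a single inhibitor concentration per compound, chosen with reference to its ULK1 inhibition. Activity remaining was expressed as percent of vehicle control, and percent inhibition was calculated as 100 minus percent activity remaining.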

[4] = target: Calcium/calmodulin-dependent protein kinase kinase 2 (Homo sapiens) (UniProt Q96RR4); assay: Inhibition of human recombinant CaMKK2 at 15 nM related to control ULK1
Sequence of Calcium/calmodulin-dependent protein kinase kinase 2 (Homo sapiens) (Q96RR4 2-588 limits assumed): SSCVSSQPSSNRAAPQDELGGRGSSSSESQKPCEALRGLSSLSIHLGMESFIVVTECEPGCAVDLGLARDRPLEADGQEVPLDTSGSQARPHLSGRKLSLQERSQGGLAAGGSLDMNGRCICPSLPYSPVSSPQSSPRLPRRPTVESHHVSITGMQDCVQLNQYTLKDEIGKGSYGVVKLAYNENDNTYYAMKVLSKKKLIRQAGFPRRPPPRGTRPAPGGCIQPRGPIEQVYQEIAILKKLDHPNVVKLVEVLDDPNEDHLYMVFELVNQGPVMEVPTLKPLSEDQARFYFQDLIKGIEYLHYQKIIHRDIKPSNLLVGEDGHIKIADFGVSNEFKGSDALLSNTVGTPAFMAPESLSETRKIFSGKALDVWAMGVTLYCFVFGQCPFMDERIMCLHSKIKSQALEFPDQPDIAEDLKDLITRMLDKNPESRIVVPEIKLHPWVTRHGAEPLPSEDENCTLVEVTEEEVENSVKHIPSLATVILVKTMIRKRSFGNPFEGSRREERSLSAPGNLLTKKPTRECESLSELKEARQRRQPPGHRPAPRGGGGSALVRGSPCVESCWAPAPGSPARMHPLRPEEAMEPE

[5] = target: Receptor-interacting serine/threonine-protein kinase 2 (Homo sapiens) (UniProt O43353); assay: Inhibition of human recombinant RIPK2 at 15 nM related to control ULK1
Sequence of Receptor-interacting serine/threonine-protein kinase 2 (Homo sapiens) (O43353 whole entry): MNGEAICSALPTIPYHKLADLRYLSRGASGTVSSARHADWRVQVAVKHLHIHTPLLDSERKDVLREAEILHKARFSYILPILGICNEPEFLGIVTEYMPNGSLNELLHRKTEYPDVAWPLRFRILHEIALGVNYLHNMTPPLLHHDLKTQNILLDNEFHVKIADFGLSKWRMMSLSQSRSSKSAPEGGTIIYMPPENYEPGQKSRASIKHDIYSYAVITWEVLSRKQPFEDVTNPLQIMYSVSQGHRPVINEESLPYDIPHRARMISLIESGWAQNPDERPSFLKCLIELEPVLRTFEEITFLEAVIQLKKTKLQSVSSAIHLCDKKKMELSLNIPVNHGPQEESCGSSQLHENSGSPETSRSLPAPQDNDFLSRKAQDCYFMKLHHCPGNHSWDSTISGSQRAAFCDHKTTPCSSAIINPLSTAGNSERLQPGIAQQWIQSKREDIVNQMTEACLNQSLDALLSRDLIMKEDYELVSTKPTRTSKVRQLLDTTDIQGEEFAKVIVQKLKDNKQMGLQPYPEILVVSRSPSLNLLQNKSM

[6] = target: Serine/threonine-protein kinase 4 (MST1/STK4) (Homo sapiens) (UniProt Q13043); assay: Inhibition of human recombinant MST1 at 15 nM in presence of ATP by radiometric assay relative to control
Sequence of Serine/threonine-protein kinase 4 (MST1/STK4) (Homo sapiens) (Q13043 whole entry, looked up): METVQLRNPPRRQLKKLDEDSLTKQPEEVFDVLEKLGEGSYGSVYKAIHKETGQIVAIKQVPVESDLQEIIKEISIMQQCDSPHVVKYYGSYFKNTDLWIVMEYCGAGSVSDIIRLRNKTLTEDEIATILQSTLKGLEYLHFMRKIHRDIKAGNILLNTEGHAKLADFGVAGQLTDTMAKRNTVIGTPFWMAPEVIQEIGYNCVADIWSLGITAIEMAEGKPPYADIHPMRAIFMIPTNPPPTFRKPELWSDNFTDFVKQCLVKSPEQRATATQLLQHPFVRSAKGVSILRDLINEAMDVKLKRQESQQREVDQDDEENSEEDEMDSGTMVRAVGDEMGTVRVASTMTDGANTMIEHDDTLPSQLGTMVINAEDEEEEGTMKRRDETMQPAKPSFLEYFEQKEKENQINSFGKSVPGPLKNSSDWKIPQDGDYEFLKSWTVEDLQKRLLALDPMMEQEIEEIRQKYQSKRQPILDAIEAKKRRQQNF

[7] = target: Cyclin-dependent kinase 2 (Homo sapiens) (UniProt P24941); assay: Inhibition of human recombinant CDK2 at 40 nM in presence of ATP by radiometric assay relative to control
[8] = target: T2, Ephrin type-B receptor 4 (Homo sapiens) (UniProt P54760); assay: Inhibition of human recombinant EphB4 at 40 nM in presence of ATP by radiometric assay relative to control
T2 sequence (whole entry): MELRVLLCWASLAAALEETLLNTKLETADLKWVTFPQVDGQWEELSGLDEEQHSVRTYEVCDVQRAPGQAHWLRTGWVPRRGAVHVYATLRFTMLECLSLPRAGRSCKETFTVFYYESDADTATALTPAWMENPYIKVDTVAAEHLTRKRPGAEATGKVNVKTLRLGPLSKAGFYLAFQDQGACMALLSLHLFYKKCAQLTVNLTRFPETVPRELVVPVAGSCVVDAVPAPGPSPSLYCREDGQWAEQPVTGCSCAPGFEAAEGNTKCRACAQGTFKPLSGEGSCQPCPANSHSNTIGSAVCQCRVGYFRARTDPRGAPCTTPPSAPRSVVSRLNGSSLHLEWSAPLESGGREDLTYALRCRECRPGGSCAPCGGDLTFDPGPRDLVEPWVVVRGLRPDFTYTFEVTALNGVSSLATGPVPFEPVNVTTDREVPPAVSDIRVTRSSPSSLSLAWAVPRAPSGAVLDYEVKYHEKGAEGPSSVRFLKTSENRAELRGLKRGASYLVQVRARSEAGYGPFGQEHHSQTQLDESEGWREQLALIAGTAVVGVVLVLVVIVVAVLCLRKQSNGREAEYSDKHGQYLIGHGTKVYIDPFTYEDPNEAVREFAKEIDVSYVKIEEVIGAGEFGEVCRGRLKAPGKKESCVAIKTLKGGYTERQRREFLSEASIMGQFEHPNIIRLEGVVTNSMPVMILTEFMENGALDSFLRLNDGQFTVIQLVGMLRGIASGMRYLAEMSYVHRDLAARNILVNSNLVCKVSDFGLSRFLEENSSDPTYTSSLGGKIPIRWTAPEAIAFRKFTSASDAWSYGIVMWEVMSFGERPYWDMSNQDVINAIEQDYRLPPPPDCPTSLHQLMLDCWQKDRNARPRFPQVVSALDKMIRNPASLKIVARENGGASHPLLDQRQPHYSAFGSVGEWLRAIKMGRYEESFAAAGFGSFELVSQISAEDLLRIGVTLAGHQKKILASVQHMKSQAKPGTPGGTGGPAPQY

[9] = target: RAC-beta serine/threonine-protein kinase (Homo sapiens) (UniProt P31751); assay: Inhibition of human recombinant AKT2 at 40 nM related to control ULK1
Sequence of RAC-beta serine/threonine-protein kinase (Homo sapiens) (P31751 whole entry): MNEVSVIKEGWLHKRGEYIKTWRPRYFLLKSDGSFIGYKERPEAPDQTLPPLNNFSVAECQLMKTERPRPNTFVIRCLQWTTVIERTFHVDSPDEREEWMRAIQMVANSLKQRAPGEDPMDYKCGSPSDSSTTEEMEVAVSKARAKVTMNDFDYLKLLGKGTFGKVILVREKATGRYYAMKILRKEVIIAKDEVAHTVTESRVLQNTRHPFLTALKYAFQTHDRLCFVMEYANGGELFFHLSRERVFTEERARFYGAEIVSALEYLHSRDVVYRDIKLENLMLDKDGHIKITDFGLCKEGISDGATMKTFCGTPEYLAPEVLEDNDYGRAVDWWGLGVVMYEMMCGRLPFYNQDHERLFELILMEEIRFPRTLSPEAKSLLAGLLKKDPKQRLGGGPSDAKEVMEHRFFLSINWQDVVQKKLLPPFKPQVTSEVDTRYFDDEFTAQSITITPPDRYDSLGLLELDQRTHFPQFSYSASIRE
In short: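 Radiometric activity assays in a panel of 327 human recombinant kinases, each run in duplicate at one inhibitor concentration. Activity remaining is expressed as percent of vehicle control, and percent inhibition is calculated as 100% minus percent activity remaining.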

[10] = target: Tyrosine-protein kinase Fgr (Homo sapiens) (UniProt P09769); assay: Inhibition of human recombinant FGR at 40 nM related to control ULK1
Sequence of Tyrosine-protein kinase Fgr (Homo sapiens) (P09769 2-529 limits assumed): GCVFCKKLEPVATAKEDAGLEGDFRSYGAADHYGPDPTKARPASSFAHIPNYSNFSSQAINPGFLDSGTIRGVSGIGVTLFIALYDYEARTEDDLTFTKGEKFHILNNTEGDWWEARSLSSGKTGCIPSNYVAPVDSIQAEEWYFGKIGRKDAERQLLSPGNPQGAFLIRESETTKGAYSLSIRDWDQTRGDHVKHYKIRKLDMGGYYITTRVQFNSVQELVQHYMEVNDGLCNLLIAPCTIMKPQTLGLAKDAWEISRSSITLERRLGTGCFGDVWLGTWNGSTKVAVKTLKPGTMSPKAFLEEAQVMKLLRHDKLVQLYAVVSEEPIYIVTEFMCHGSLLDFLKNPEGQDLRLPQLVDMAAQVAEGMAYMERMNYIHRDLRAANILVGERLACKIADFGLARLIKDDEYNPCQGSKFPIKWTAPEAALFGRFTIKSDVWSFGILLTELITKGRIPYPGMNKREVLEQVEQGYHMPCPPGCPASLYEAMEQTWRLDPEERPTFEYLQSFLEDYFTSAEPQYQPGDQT

[11] = target: Dual specificity mitogen-activated protein kinase kinase 1 (Homo sapiens) (UniProt Q02750); assay: Inhibition of human recombinant MAP2K1 at 40 nM related to control ULK1
Sequence of Dual specificity mitogen-activated protein kinase kinase 1 (Homo sapiens) (Q02750 whole entry): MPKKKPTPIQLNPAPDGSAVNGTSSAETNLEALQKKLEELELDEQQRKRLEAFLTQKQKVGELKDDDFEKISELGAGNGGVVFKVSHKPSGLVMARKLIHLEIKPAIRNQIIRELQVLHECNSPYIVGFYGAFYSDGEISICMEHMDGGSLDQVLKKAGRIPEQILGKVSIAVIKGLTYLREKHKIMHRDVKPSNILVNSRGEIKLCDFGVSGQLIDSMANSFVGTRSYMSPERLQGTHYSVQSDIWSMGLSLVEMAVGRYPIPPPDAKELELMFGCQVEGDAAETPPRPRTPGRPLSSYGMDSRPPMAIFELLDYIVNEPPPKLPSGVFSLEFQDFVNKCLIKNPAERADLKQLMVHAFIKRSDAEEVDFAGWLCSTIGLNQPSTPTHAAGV

Compound: CNC(=O)c1ccccc1Oc1nc(Nc2cc(OC)c(OC)c(OC)c2)ncc1Br
- fold change (FC) [1]: 0

Compound: CC(C)[C@H](NC(=O)c1cc(-c2cnn3cc(-c4ccc(OCCN5CCCCC5)cc4)cnc23)cs1)C(F)(F)F
- inhibition [2]: 0%
- fold change (FC) [3]: 0.07
- fold change (FC) [4]: 0.01
- fold change (FC) [5]: 0.11
- inhibition [6]: 3%

Compound: O=C(N[C@@H](C1CC1)C(F)(F)F)c1cc(-c2cnn3cc(-c4ccc(F)cc4)cnc23)cs1
- inhibition [7]: 29%
- inhibition [8]: 0%
- fold change (FC) [9]: 0.14
- fold change (FC) [10]: 0.05
- fold change (FC) [11]: 0
